The list is not random: actives were taken first. Their share in the collection is about 1.9%.
SKN-1 block: blocks SKN-1 activity in C. elegans | C. elegans VP596 Pgst-4::GFP/RFP ratio, acrylamide-induced, 24 h | 0.49% of 360,000 active | AID 624304 | inhibition, % at 21.8 µM;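 active means interference check ratio from 0.5 to 1.5 plus GFP to RFP signal ratio inhibition reaching or exceeding a fixed threshold, cut at about 30% in these data, passing the limit was not always enough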
NR2E3 ag-1: NR2E3 (human) agonism; 0.12% of 320,000 active; Q9Y5X4; inhibition of corepressor binding, % at 4.78 µM; GST-NR2E3/biotin-RetCOR TR-FRET, 1536-well;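 active means percent inhibition above the cutoff of mean plus 3 SD of all tested compounds, set per screening campaign, cut at about 20% in these data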;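 further: 0% = DMSO wells and 100% = biotin wells as full block of FRET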
Target sequence (Q9Y5X4 whole entry, looked up): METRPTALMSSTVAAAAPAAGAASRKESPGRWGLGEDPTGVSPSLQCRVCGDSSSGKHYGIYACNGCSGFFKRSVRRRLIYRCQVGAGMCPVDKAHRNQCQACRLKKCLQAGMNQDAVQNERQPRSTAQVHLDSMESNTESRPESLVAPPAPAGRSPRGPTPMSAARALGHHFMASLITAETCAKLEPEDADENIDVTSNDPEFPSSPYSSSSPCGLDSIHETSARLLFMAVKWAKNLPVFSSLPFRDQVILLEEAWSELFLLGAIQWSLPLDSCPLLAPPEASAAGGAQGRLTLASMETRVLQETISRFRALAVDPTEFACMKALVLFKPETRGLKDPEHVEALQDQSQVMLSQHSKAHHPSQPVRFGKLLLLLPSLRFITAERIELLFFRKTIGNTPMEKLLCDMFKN
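Format: 1536-well format; test system: GST-NR2E3 and biotin-RetCOR proteins; read-out basis: percent inhibition of TR-FRET ratio; timing: 5 h incubation at 4 °C; detection: time-resolved FRET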
PG9 binder: small molecules binding HIV-1 gp120 antibody PG9; 0.43% of 360,000 active; inhibition, % at 6.7 µM; TR-FRET gp120-PG9 antibody binding; in the data active means inhibition above about 8.5%
MT1-MMP act inh: MT1-MMP (human) activation inhibition; P50281; 0.061% of 360,000 active; GFP/RFP ratio change, % at 20 µM; AID 651647; HT1080 RFP-PRO-GFP cells, GFP/RFP ratio fluorescence, overnight; percent of plate control window, DMSO zero;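 active means GFP/RFP ratio change of at least 30% with cell ATP level not reduced by more than half and red fluorescence within 50% of control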
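Assay system: HT1080 cells carrying an RFP-PRO-GFP reporter | Dosing: Single dose of 20 µM compound, 1% DMSO final | Incubation: Cells overnight before dosing, compound overnight, 37 °C, 5% CO2 | Evaluation: GFP/RFP fluorescence ratio | Control set: DMSO and RFP-L50D-GFP cell wells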
NR2E3 ag-2: activates human NR2E3 receptor; Q9Y5X4; CHO-S Gal4-NCOR/VP16-NR2E3 two-hybrid, luciferase; inhibition of corepressor binding, % at 3.98 µM; 0.35% of 360,000 active; AID 602229;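 active means inhibition above the mean of all tested compounds plus 3 SD, cut at about 70% in these data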;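 further: 0% = DMSO with NR2E3 transfected cells and 100% = cells lacking NR2E3 construct; higher means lower luciferase signal from less NR2E3 corepressor binding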
NR1D1 modulator: modulates human Rev-erb alpha binding to DNA | activity, % at 10 µM | 0.79% of 370,000 active | P20393 | Rev-erbα–FITC-DNA binding, fluorescence polarization, 90 min;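 active means activity above about 14%, limit read from the data; passing the limit was not always enough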;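 further: 0% = DMSO wells with 35 nM protein and 100% = DMSO wells with 750 nM protein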
Rev-erbA confirm: confirmation of modulators of human Rev-erb alpha DNA binding | shares compounds with NR1D1 modulator | Rev-erb alpha FITC-DNA binding, fluorescence polarization, 90 min | activation, % at 25 µM | 61% of 3,000 active | AID 1259319;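 active means activation at or above a set limit, or at least 3 SD above the negative control mean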;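 further: 0% = 35 nM protein with DMSO and 100% = 750 nM protein high control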
RORg counter: counter-screen for Rev-erb alpha modulators: RORgamma DNA binding; shares compounds with NR1D1 modulator; purified RORgamma protein-FITC-DNA binding, fluorescence polarization; IC50, µM; 8% of 910 active;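 active means Compounds whose fitted half-maximal concentration for disrupting protein-DNA binding is below 10 micromolar; the record names Rev-erb in its text, so the target is in doubt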
Numbers without * were called inactive; i = inactive; . = not tested or not shown.

SMILES | SKN-1 block | NR2E3 ag-1 | PG9 binder | MT1-MMP act inh | NR2E3 ag-2 | NR1D1 modulator | Rev-erbA confirm | others
COc1ccc2c(-c3ccccc3)cc(SC(C)C(N)=O)nc2c1 (stereo unspecified) | 9 | 6 | 1 | 4 | 9 | 19* | 18*
C[C@H](O)[C@@H]1CN2CCc3ccc(-c4ccc5c(c4)OCO5)cc3[C@@H]2C[C@@H]1N(C)C(=O)c1ccco1 | . | . | 0 | . | . | 2 | .
CCOC(=O)/C(C#N)=C\c1ccc(OCC(=O)Nc2ccc(C)cc2C)c(OC)c1 | -10 | 3 | 2 | -2 | 3 | 28* | 21*
CCN(CC)S(=O)(=O)c1ccc(C(=O)OCCN2C(=O)c3cccc4c(N5CCOCC5)ccc(c34)C2=O)cc1 | -34 | -2 | 1 | -118 | 1 | 278* | 217* | RORg counter=>40
O=c1c2cc3c(cc2[nH]c(=S)n1C1CCN(Cc2ccccc2)CC1)OCO3 | -8 | 1 | 0 | 6 | -6 | 15* | 6
NC(=O)c1c(N)[nH]c(C(=O)c2ccccc2)c1-c1ccc2c(c1)OCO2 | . | . | 0 | . | . | -1 | .
COc1ccc(-n2nc(C(=O)NCC(=O)N3CCN(c4ccccc4F)CC3)c3ccccc3c2=O)cc1 | 2 | 3 | 5 | -1 | -43 | 25* | -8
Cc1cc(C)c2c(n1)nn1c(N3CCN(c4ccccc4C)CC3)cc(C)nc21 | -10 | -3 | 3 | 1 | -21 | 71* | 26*
O=C(Nc1ccc(C(F)(F)F)cc1)OC1CCC12CCCCC2 (stereo unspecified) | . | . | . | . | . | 3 | .
COc1cc(N/C(=C\C(=O)c2ccccc2)c2ccccc2)ccc1Cl | . | . | -2 | . | . | 5 | .
CCC(CC)COC(=O)C1=C(C)NC(=O)NC1c1cc(OC)ccc1OC (stereo unspecified) | 8 | -1 | -1 | -4 | -21 | 7 | .
CN1CCCCC(NC(=O)c2ccc(Cl)cc2Cl)C1=O (stereo unspecified) | . | . | 0 | . | . | -4 | .
O=C(NC1CCN(C(=S)Nc2ccc(F)cc2)CC1)c1ccco1 | -2 | 1 | -4 | -1 | -7 | 0 | .
CCCn1c(N)c(C(=O)CSc2nc(C)nc3sc(C)c(C)c23)c(=O)[nH]c1=O | -23 | -4 | 0 | 2 | 3 | 35* | 61* | RORg counter=i
COc1ccc(-c2cc(-c3cccs3)c(C#N)c(SCC(=O)NCc3ccccc3OC)n2)cc1 | -3 | 1 | 2 | -4 | -2 | 46* | 26*
CCN(CC)CCN1C(=O)C(O)=C(C(=O)c2ccco2)C1c1ccccn1 (stereo unspecified) | -11 | 1 | -1 | 3 | 7 | -1 | .
CSc1nnc(N2C(=O)C(O)=C(C(=O)c3ccco3)C2c2cccc(Cl)c2)s1 (stereo unspecified) | -5 | 10 | 0 | -68 | -46 | 31* | 29* | RORg counter=>40
COC(=O)c1ccccc1NC(=O)c1cc2ncc(Br)cn2n1 | 3 | -2 | 0 | 4 | -5 | 23* | 2
CCC(C(=O)Nc1nnc(-c2ccco2)s1)c1ccccc1 (stereo unspecified) | -9 | -1 | 1 | 3 | -6 | 15* | 5
C[C@H]1CN(S(=O)C(C)(C)C)[C@@H](CCO)/C1=C\c1ccccc1 (stereo partly specified) | 7 | . | 1 | 2 | -7 | 15* | -1
CCCCC(C(=O)NC1CCCC1)N(Cc1ccccc1)C(=O)c1snc(C(N)=O)c1N (stereo unspecified) | -8 | 5 | -1 | 0 | -9 | 22* | -1
CC(C)CCSc1nc(N)c(C#N)cc1C#N | 11 | 6 | -1 | -36 | -43 | 104* | 96* | RORg counter=>40
COc1ccc(Cl)cc1Nc1nc(C)nc2c1oc1ccccc12 | 20 | 0 | 0 | -1 | -21 | 15* | 23*
C[C@@H]1CCN(C2CC2)S(=O)(=O)c2c(cccc2N2CCC[C@@H]2CO)O1 | . | . | . | . | . | -3 | .
C[C@H](O)[C@@H]1CN2CCc3c([nH]c4cccc(-c5ccc6c(c5)OCO6)c34)[C@@H]2C[C@@H]1N(C)C(=O)c1ccco1 | . | . | . | . | . | -5 | .
SMILES | SKN-1 block | NR2E3 ag-1 | PG9 binder | MT1-MMP act inh | NR2E3 ag-2 | NR1D1 modulator | Rev-erbA confirm | others
Cc1cc(NC(=O)CSc2nc3ccsc3c(=O)n2CCCCC(=O)O)no1 | -14 | 4 | 1 | -2 | 20 | 1 | .
CC(NC(=O)c1ccc(-c2cc(C(F)(F)F)ccc2Cl)o1)c1ccccc1 (stereo unspecified) | -2 | 3 | 4 | -2 | 3 | 30* | 45* | RORg counter=0.78*
Cc1cc2c(Nc3ccccc3)ncnc2s1 | 2 | 2 | -1 | 0 | -12 | -4 | .
Cc1oc2c(cc(NS(=O)(=O)c3cccs3)c3ccccc32)c1C(=O)OC(C)C | -10 | 1 | -3 | -23 | 6 | 50* | 72*
C[C@@H](CO)NC(=O)c1[nH]cnc1C(=O)Nc1ccccc1 | . | . | -2 | . | . | -3 | .
Cc1[nH]c2ccccc2c1CC(=O)Nc1ccc(N(C)c2cccnc2)c(-c2ccc(F)c(F)c2)c1 | . | . | 0 | . | . | -2 | .
COC(=O)c1ccsc1NC(=O)c1ccc2c(c1)OCCO2 | 0 | 2 | 0 | -5 | -8 | 8 | .
Cc1[nH]nc2nc(SCC(=O)NCCC3=CCCCC3)n(-c3ccc(Br)cc3)c(=N)c12 | -17 | 4 | 1 | -3 | -7 | 29* | 30* | RORg counter=>40
Cc1cc(C(=O)O[C@H]2CCC[C@]3(C(=O)N(Cc4ccccc4)c4ccccc43)[C@H]2NC(=O)CCc2ccccc2)no1 | . | . | . | . | . | -5 | .
Cc1c(N=C2N=C(NC(=O)c3cccs3)c3ccccc32)c(=O)n(-c2ccccc2)n1C | 39* | 1 | 0 | -151 | 0 | 18* | 16
C[C@H]1C(c2ccccc2F)O[C@]2(C[C@H](O)c3ccccc3O2)C[C@@H]1O (stereo partly specified) | . | . | . | . | . | 2 | .
COc1ccc2c(c1)c(=O)c(C(=O)c1ccc(F)cc1)cn2CC(=O)Nc1ccc(F)cc1 | -13 | 8 | 7 | 8 | -11 | 33* | 26*
C=CCCCCCCCCC(=O)N1CCN(c2cc3c(cc2F)c(=O)c(C(=O)O)cn3CC)CC1 | 0 | 1 | -2 | -1 | -38 | 3 | .
COc1ccc(Oc2nnc(-c3ccc(C)cc3)c3ccccc23)cc1 | 1 | 3 | 2 | 1 | 7 | 27* | 15
CN1C(=O)/C(=C/C=C2\SCCN2C)N(C)C1=S | 47* | . | -37 | 26 | -16 | 51* | 22*
CCCCOCCCNC(=O)C[C@@H]1C(=O)N(CCc2ccc(Cl)cc2)C2=CCCCC[C@]21C(=O)OC | . | . | . | . | . | 6 | .
CC1(C)Cc2nc3sc4c(OCc5ccccc5)ncnc4c3cc2CO1 | 10 | -2 | -2 | 15 | 1 | 38* | 20*
Cc1cc(Nc2cccc([N+](=O)[O-])c2)cc(=O)n1-c1cccc([N+](=O)[O-])c1 | . | . | 0 | . | . | 0 | .
